Laboratory results reported in ChEMBL document CHEMBL4834412, “2,4,5-Trisubstituted Pyrimidines as Potent HIV-1 NNRTIs: Rational Design, Synthesis, Activity Evaluation, and Crystallographic Studies” (J Med Chem, 2021).

How the values were obtained:
[1] = test system: Human immunodeficiency virus 1; assay: Antiviral activity against HIV-1 strain IIIB infected in human MT4 cells assessed as protection against virus-induced cytopathicity after 5 days by MTT assay; type: functional, organism-based; conditions: Human immunodeficiency virus 1, IIIB, MT4, 120 h
[2] = test system: Human immunodeficiency virus 1; assay: Antiviral activity against NNRTI-resistant HIV-1 RES056 harboring RT K103N/Y181C mutant infected in human MT4 cells assessed as protection against virus-induced cytopathogenicity after 5 days by MTT assay; type: functional, organism-based; conditions: Human immunodeficiency virus 1, RES056, MT4, 120 h
[3] = test system: Human immunodeficiency virus 1; assay: Antiviral activity against HIV-1 harboring RT L100I mutant infected in human MT4 cells assessed as protection against virus-induced cytopathogenicity after 5 days by MTT assay; type: functional, organism-based; conditions: Human immunodeficiency virus 1, MT4, 120 h
[4] = test system: Human immunodeficiency virus 1; assay: Antiviral activity against HIV-1 harboring RT K103N mutant infected in human MT4 cells assessed as protection against virus-induced cytopathogenicity after 5 days by MTT assay; type: functional, organism-based; conditions: Human immunodeficiency virus 1, MT4, 120 h
[5] = test system: Human immunodeficiency virus 1; assay: Antiviral activity against HIV-1 harboring RT Y181C mutant infected in human MT4 cells assessed as protection against virus-induced cytopathogenicity after 5 days by MTT assay; type: functional, organism-based; conditions: Human immunodeficiency virus 1, MT4, 120 h
[6] = test system: Human immunodeficiency virus 1; assay: Antiviral activity against HIV-1 harboring RT Y188L mutant infected in human MT4 cells assessed as protection against virus-induced cytopathogenicity after 5 days by MTT assay; type: functional, organism-based; conditions: Human immunodeficiency virus 1, MT4, 120 h
[7] = test system: Human immunodeficiency virus 1; assay: Antiviral activity against HIV-1 harboring RT E138K mutant infected in human MT4 cells assessed as protection against virus-induced cytopathogenicity after 5 days by MTT assay; type: functional, organism-based; conditions: Human immunodeficiency virus 1, MT4, 120 h
[8] = test system: Human immunodeficiency virus 1; assay: Antiviral activity against HIV-1 harboring RT F227L/V106A mutant infected in human MT4 cells assessed as protection against virus-induced cytopathogenicity after 5 days by MTT assay; type: functional, organism-based; conditions: Human immunodeficiency virus 1, MT4, 120 h
[9] = test system: Human immunodeficiency virus 2; assay: Antiviral activity against HIV-2 ROD infected in human MT4 cells assessed as protection against virus-induced cytopathogenicity after 5 days by MTT assay; conditions: Human immunodeficiency virus 2, ROD, MT4, 120 h
[10] = Tmax in Sprague-Dawley rat at 2 mg/kg, iv; type: ADME, organism-based; conditions: in vivo
Method in brief: (§1)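 Sprague Dawley rats given a single 2 mg/kg intravenous or 20 mg/kg oral dose. Plasma concentration–time profiles followed. PK parameters reported as mean ± SD, n = 3.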

[11] = Tmax in Sprague-Dawley rat at 20 mg/kg, po; type: ADME, organism-based; conditions: in vivo; method in brief: as §1
[12] = Acute toxicity in Kunming mouse assessed as toxic symptoms at 2000 mg/kg, po single dose measured up to 2 weeks; type: organism-based; conditions: in vivo, 336 h
Method in brief: (§2)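 Kunming mice, 20 total, randomly split into two groups: vehicle control (0 mg/kg) or single oral 2000 mg/kg dose on day 1. Animals observed for toxic symptoms and mortality over the following two weeks; body weight tracked and expressed as relative change.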

[13] = Acute toxicity in Kunming mouse assessed as mortality at 2000 mg/kg, po single dose measured up to 2 weeks; type: organism-based; conditions: in vivo, 336 h; method in brief: as §2
[14] = Acute toxicity in Kunming mouse assessed as body weight change at 2000 mg/kg, po single dose measured up to 2 weeks; type: organism-based; conditions: in vivo, 336 h; method in brief: as §2

In the case of Cc1cc(C#N)cc(C)c1Oc1nc(NC2CCN(Cc3ccc(S(N)(=O)=O)cc3)CC2)ncc1-c1ccsc1, the EC50 [1] is reported as 5.09 nM, the EC50 [2] is reported as 209 nM and the EC50 [3] is reported as 15.4 nM. For the same molecule, the EC50 [4] was 4.7 nM, the EC50 [5] was 12.3 nM and the EC50 [6] was 30.3 nM. For the same molecule, the EC50 [7] was 19.7 nM, the EC50 [8] was 85.3 nM and the EC50 [9] was greater than 6120 nM.

Work on Cc1cc(C#N)cc(C)c1Oc1nc(NC2CCN(Cc3ccc(S(N)(=O)=O)cc3)CC2)ncc1-c1cccs1 yielded an EC50 [1] of 4.57 nM, an EC50 [2] of 103 nM and an EC50 [3] of 5.92 nM. It also gave an EC50 [4] of 5.39 nM, an EC50 [5] of 10.7 nM and an EC50 [6] of 9.31 nM. It also gave an EC50 [7] of 7.71 nM, an EC50 [8] of 30.2 nM and an EC50 [9] of no less than 33400 nM.

Molecule Cc1cc(C#N)cc(C)c1Oc1nc(NC2CCN(Cc3ccc(S(C)(=O)=O)cc3)CC2)ncc1-c1ccco1 has an EC50 [1] of 4.52 nM, an EC50 [2] of 233 nM and an EC50 [3] of 20.4 nM. For the same molecule, the EC50 [4] was 5.92 nM, the EC50 [5] was 26.4 nM and the EC50 [6] was 28.8 nM. For the same molecule, the EC50 [7] was 27.4 nM, the EC50 [8] was 110 nM and the EC50 [9] was greater than 7460 nM.

For Cc1cc(C#N)cc(C)c1Oc1nc(NC2CCN(Cc3ccc(C(N)=O)cc3)CC2)ncc1-c1ccoc1, the EC50 [1] was 3.4 nM, the EC50 [2] was 108 nM and the EC50 [3] was 10.1 nM. It also gave an EC50 [4] of 3.44 nM, an EC50 [5] of 9.81 nM and an EC50 [6] of 21.1 nM. The EC50 [7] was 11.2 nM, the EC50 [8] was 307 nM and the EC50 [9] was greater than 182000 nM.

In the case of Cc1cc(C#N)cc(C)c1Oc1nc(NC2CCN(Cc3ccc(C(N)=O)cc3)CC2)ncc1-c1ccncc1, the EC50 [1] is reported as 3.75 nM, the EC50 [2] is reported as 24.4 nM and the EC50 [3] is reported as 4.26 nM. For the same molecule, the EC50 [4] was 3.79 nM, the EC50 [5] was 6.79 nM and the EC50 [6] was 6.79 nM. It also gave an EC50 [7] of 10.9 nM, an EC50 [8] of 10.4 nM and a Tmax [10] of 19.8 min. For the same molecule, the Tmax [11] was 60 min, the Activity [12] was “Non-Toxic” and the Activity [13] was “Non-Toxic”. The Activity [14] was “Non-Toxic” and the EC50 [9] was greater than 36000 nM.

Cc1cc(/C=C/C#N)cc(C)c1Oc1nc(NC2CCN(Cc3ccc(S(N)(=O)=O)cc3)CC2)ncc1-c1cccnc1 showed an EC50 [1] of 5.04 nM, an EC50 [2] of 25.8 nM and an EC50 [3] of 7.85 nM. The EC50 [4] was 6.25 nM, the EC50 [5] was 9.95 nM and the EC50 [6] was 25.1 nM. It also gave an EC50 [7] of 11.9 nM and an EC50 [8] of 12.2 nM.
